According to ChEMBL document CHEMBL1155425, “Synthesis and antitumor activity of 1-mesityl-3-(2-naphthoylmethano)-1H-imidazolium bromide” (Bioorg Med Chem Lett, 2010):

Columns and labels:
[1] = tested on: Mus musculus; test: Acute toxicity in human A549 cells xenografted mouse at 10 to 80 mg/kg; assay type: organism-based; parameters: dose 10-80 mg/kg; conditions: in vivo
[2] = tested on: K562; test: Cell cycle arrest in human K562 cells assessed as accumulation at S phase at 2 ug/ml after 24 hrs by flow cytometry; assay type: functional
Summary of the method: (§1)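 K562 cells, synchronized, treated 24 h. Trypsinized, washed in PBS, fixed overnight in ice-cold 70% EtOH. Treated with RNase A 100 µg/mL at 37 °C for 30 min, then stained with propidium iodide (final 50 µg/mL). 20,000 cells analyzed by flow cytometry for DNA content; phase percentages representative of three independent experiments.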

[3] = tested on: K562; test: Cell cycle arrest in human K562 cells assessed as accumulation at S phase at 10 ug/ml after 24 hrs by flow cytometry; assay type: functional; summary of the method: as §1
[4] = tested on: SMMC-7721; test: Cytotoxicity in human SMMC7721 cells after 48 hrs by MTT assay; assay type: functional, cell-based; conditions: SMMC-7721, 48 h
Summary of the method: (§2)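 Cells grown at 37 °C, 5% CO₂, in RPMI 1640 with 10% fetal serum. Exposed 48 h to compound at 0.1–100 µg/mL. Viability by MTT, absorbance at 570 nm. IC50 is the concentration giving 50% reduction in absorbance versus untreated cells; triplicate tests.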

[5] = tested on: EJ; test: Cytotoxicity in human EJ cells after 48 hrs by MTT assay; assay type: functional, cell-based; summary of the method: as §2
[6] = tested on: K562; test: Cell cycle arrest in human K562 cells assessed as accumulation at G1 phase at 2 ug/ml after 24 hrs by flow cytometry; assay type: functional; summary of the method: as §1
[7] = tested on: K562; test: Cytotoxicity in human K562 cells after 48 hrs by MTT assay; assay type: functional, cell-based; conditions: K562, 48 h; summary of the method: as §2
[8] = Selectivity ratio of IC50 for human A549 cells to IC50 for human Hep2 cells; assay type: functional
[9] = tested on: A549; test: Antitumor activity against human A549 cells xenografted in nude mouse assessed as increase in tumor volume at 8 mg/kg, ip administered every 2 days for 19 days measured on day 19 postimplantation relative to tumor volume on day of implantation; assay type: functional; conditions: route intraperitoneal
Summary of the method: (§3)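 Nude mice implanted s.c. in right flank with A549 cells (2 × 10⁷ cells/mL) on day 0. Treatment began at mean tumor ~100 mm³ (day 1). Compound in 0.5% CMC-Na given ip every 2 days for 19 days, 0.2 mL per 20 g body weight; cisplatin 1 mg/kg as reference. Caliper volume (W² × L)/2, expressed as RTV = TVn/TV₁.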

[10] = tested on: K562; test: Cell cycle arrest in human K562 cells assessed as accumulation at G2/M phase at 2 ug/ml after 24 hrs by flow cytometry; assay type: functional; summary of the method: as §1
[11] = tested on: K562; test: Induction of apoptosis in human K562 cells at 10 ug/ml after 24 hrs by Annexin-V-FITC/PI double labelled cytometry; assay type: functional
Summary of the method: (§4)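 K562 cells (1 × 10⁶/mL) treated 24 h, then resuspended in binding buffer. Stained with Annexin V-FITC and PI for 15 min at room temperature in the dark, diluted in binding buffer, analyzed by flow cytometry. Apoptosis rate given as mean ± S.D. of at least three independent experiments.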

[12] = tested on: K562; test: Cell cycle arrest in human K562 cells assessed as accumulation at G2/M phase at 10 ug/ml after 24 hrs by flow cytometry; assay type: functional; summary of the method: as §1
[13] = tested on: HEp-2; test: Cytotoxicity in human Hep2 cells after 48 hrs by MTT assay; assay type: functional, cell-based; conditions: HEp-2, 48 h; summary of the method: as §2
[14] = tested on: K562; test: Cell cycle arrest in human K562 cells assessed as accumulation at G1 phase at 10 ug/ml after 24 hrs by flow cytometry; assay type: functional; summary of the method: as §1
[15] = tested on: Raji; test: Cytotoxicity in human Raji cells after 48 hrs by MTT assay; assay type: functional, cell-based; summary of the method: as §2
[16] = Selectivity ratio of IC50 for human A549 cells to IC50 for human Raji cells; assay type: functional
[17] = tested on: A549; test: Cytotoxicity in human A549 cells after 48 hrs by MTT assay; assay type: functional, cell-based; conditions: A549, 48 h; summary of the method: as §2
[18] = tested on: K562; test: Induction of apoptosis in human K562 cells at 2 ug/ml after 24 hrs by Annexin-V-FITC/PI double labelled cytometry; assay type: functional; summary of the method: as §4
[19] = tested on: A549; test: Antitumor activity against human A549 cells xenografted in nude mouse assessed as increase in tumor volume at 4 mg/kg, ip administered every 2 days for 19 days measured on day 19 postimplantation relative to tumor volume on day of implantation; assay type: functional; conditions: route intraperitoneal; summary of the method: as §3
[20] = tested on: HepG2; test: Cytotoxicity in human HepG2 cells after 48 hrs by MTT assay; assay type: functional, cell-based; conditions: HepG2, 48 h; summary of the method: as §2

Cc1cc(C)c(-n2cc[n+](CC(=O)c3ccc4ccccc4c3)c2)c(C)c1.[Br-]
Activity [1]: Non-toxic
Activity [2]: 45%
Activity [3]: 26%
IC50 [4]: 1.8 µg/mL
IC50 [5]: 1.2 µg/mL
Activity [6]: 40%
IC50 [7]: 1.7 µg/mL
Ratio IC50 [8]: 8
fold change (FC) [9]: 3.1
Activity [10]: 16%
Activity [11]: 15.5%
Activity [12]: 19%
IC50 [13]: 0.3 µg/mL
Activity [14]: 56%
IC50 [15]: 0.7 µg/mL
Ratio IC50 [16]: 8
IC50 [17]: 5 µg/mL
Activity [18]: 8.1%
fold change (FC) [19]: 5.3
IC50 [20]: 2.2 µg/mL
